# Screens (PubChem)
# IMP-1 inhibitor: IMP-1 metallo-beta-lactamase inhibitors, primary screen, biochemical, epi-absorbance readout, Pseudomonas aeruginosa enzyme; inhibition, % at 5.6 µM; metallo-beta-lactamase IMP-1 (Pseudomonas aeruginosa); AID 1556, 2009; purified IMP-1, nitrocefin hydrolysis, epi-absorbance fluorescence; 0.45% of 290,000 active;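 active = inhibition above the mean plus 3 SD of all compounds in the same screening run, cut at about 4.5% in these data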;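 note: 0% = IMP-1 with DMSO and 100% = DMSO wells lacking enzyme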
#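 Test system: recombinant IMP-1 enzyme, purified / Medium: HEPES buffer pH 7.1 with ZnSO4 and Brij 35 / Doses: single dose, 5.6 µM / Times: 25 °C, 15 min preincubation, 25 min reaction / Detection: Epi-absorbance via hydrolysed-nitrocefin quenching of white-plate fluorescence, 480/530 nm, EDTA stop / Evaluation: percent inhibition from optical density relative to buffer-blank wells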
# UBC9 SUMO inh: inhibitors of in vitro SUMOylation cascade, primary screen, biochemical, HTRF, uHTS; inhibition, % at 35 µM; AID 2006, 2009; HTRF SUMOylation assay, SAE1/SAE2 + UBC9; 0.36% of 290,000 active; SUMO-conjugating enzyme UBC9 (Homo sapiens), P63279; in the data active = inhibition above about 50%, passing the limit was not always enough
# Target sequence (P63279 whole entry, looked up): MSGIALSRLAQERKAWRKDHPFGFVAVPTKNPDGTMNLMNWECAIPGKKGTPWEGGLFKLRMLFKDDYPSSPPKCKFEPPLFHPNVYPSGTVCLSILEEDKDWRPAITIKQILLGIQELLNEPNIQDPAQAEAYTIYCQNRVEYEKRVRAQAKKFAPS
# HCV core dimer: inhibitors of HCV core protein dimerization, primary screen, biochemical, TR-FRET, high-throughput; AID 1899, 2009; inhibition, % at 5 µM; 0.33% of 300,000 active; TR-FRET GST/Flag-core106 dimerization, 1536-well;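 active = inhibition above the mean of all tested compounds plus 3 SD, set per screening campaign, cut at about 45% in these data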
#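 System – GST-tagged and Flag-tagged HCV core protein residues 1-106 · Repeats – one well for each compound · Technique – TR-FRET 671 and 617 nm emission · Doses – one concentration, 5 µM, in 0.5% DMSO · Times – 4 h, 22.5 °C incubation · Also added – Eu donor and XL665 acceptor anti-tag antibodies · Measure – percent inhibition of core106 dimerization signal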
# VIM-2 inhibitor: VIM-2 metallo-beta-lactamase inhibitors, primary screen, biochemical, epi-absorbance readout, Pseudomonas aeruginosa enzyme. inhibition, % at 5.6 µM. 0.89% of 290,000 active. purified VIM-2, nitrocefin hydrolysis, epi-absorbance fluorescence. AID 1527, 2009;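 active = inhibition above the mean of all tested compounds plus 3 SD, cutoff set per screening run, cut at about 7.5% in these data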;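 note: red hydrolysis product quenches plate fluorescence so inhibitors raise well fluorescence; 0% = enzyme with DMSO and 100% = DMSO without enzyme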
# PHOSPHO1 block: PubChem AID 1565 | recombinant PHOSPHO1, absorbance phosphatase assay | Phosphoethanolamine/phosphocholine phosphatase (Homo sapiens), Q8TCT1 | 1.1% of 290,000 active | inhibition, % at 13.3 µM; in the data active = inhibition above about 60%
# Target sequence (Q8TCT1 whole entry, looked up): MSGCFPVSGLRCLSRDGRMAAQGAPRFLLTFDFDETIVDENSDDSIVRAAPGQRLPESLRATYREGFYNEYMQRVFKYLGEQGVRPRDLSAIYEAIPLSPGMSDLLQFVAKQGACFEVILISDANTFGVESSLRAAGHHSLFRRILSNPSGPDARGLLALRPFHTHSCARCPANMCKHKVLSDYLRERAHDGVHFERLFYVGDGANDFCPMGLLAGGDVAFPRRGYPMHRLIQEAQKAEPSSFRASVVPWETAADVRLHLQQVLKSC
# HCV NS3 hel inh: inhibitors of HCV NS3 helicase, primary screen, biochemical, Cy5 molecular beacon fluorescence; Hepatitis C virus NS3 helicase; NS3 helicase DNA unwinding; inhibition, % at 10.9 µM; 0.56% of 290,000 active; AID 1800, 2009;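 active = inhibition above the mean of all tested compounds plus 3 SD, set per campaign, cut at about 35% in these data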;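 note: 0% = DMSO wells and 100% = thioflavine S control wells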
#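 Measured by: Cy5 fluorescence, 0 and 60 min reads / Assay system: NS3 helicase fragment of HCV / Control set: low DMSO, high thioflavine S at 110 µM / Times: 1 h reaction at 25 °C, ATP-initiated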
# Starred values were filed as active, the others as inactive; ? = inconclusive; / = no result given. In the library only some 3.1% were active in any assay of this set; here they are far more common.
SMILES,IMP-1 inhibitor,UBC9 SUMO inh,HCV core dimer,VIM-2 inhibitor,PHOSPHO1 block,HCV NS3 hel inh
CCc1ccc(S(=O)(=O)NC(=S)NC2CCCCC2)cc1,-4,-10,1,-3,6,1
O=C(O)c1ccc(S(=O)(=O)c2ccc3c(c2)C(=O)N(NC(=O)c2ccncc2)C3=O)cc1,-1,22,-2,-4,37,-3
Cc1c(NC(=O)COC(=O)Cc2ccc(F)cc2)c(=O)n(-c2ccccc2)n1C,/,/,1,/,/,/
CCCn1c(-c2ccncc2)n[nH]c1=S,0,-3,0,3,12,6
CSc1nc(SCC(=O)NCc2ccco2)c2c3c(sc2n1)CN(C)CC3,-2,/,48*,6,/,6
COc1cccc(/C=C2\Oc3cc(OCC(=O)N4Cc5ccccc5C[C@H]4C(=O)O)ccc3C2=O)c1,-1,22,-4,9.8*,8,14
CNC(=S)N/N=C/c1ccc(N(C)C)cc1,-2,-2,-16,0,61*,12
CCN(CC)c1ccc(-c2nc3cnccn3c2NC2CCCC2)cc1,0,17,1,-1,62*,-15
Cc1cc(Br)c2nc3c(c(C(=O)O)c2c1)CCCCC3,-3,6,72*,-1,-14,-4
Cc1ccc(-c2nc3ccccc3c(=O)n2O)cc1,-4,22,4,-3,/,5
Cc1ccc(CN2C(=O)C3CCCN3c3ccc(S(=O)(=O)N4CCOCC4)cc32)cc1 (stereo unspecified),-4,-30,48*,-2,21,-1
COc1ccc(C(O)P(=O)(OC(C)C)OC(C)C)c(OC)c1 (stereo unspecified),-3,10,-1,-1,20,12
CCCCOC(=O)Sc1nc2ccccc2o1,-3,25,0,0,94*,3
COc1cccc(-c2coc3cc4oc(=O)c(CCC(=O)O)c(C)c4cc23)c1,-4,13,-5,1,45,32
CSc1nc(NCc2ccco2)c2c3c(sc2n1)CN(C)CC3,-1,19,9,3,-12,9
CCOC(=O)C(Cc1ccccc1)C(=O)c1ccco1 (stereo unspecified),/,/,4,/,/,/
CC1CCCC(NC(=O)CCC(=O)N2CCOc3ccccc32)C1C (stereo unspecified),-1,-2,-8,0,41,0
O=S(=O)(c1ccc(F)c(F)c1F)N1CCN(C(=S)Nc2ccccc2)CC1,-1,12,12,-1,21,-14
COCCNS(=O)(=O)c1ccc2c3c(cccc13)C(=O)N2C,-2,?,4,-2,1,2
CCCn1c(SCC(=O)Nc2nnc(CC)s2)nnc1-c1ccncc1,-2,-2,2,1,41,-2
CCOC(=O)c1ccc(-n2c(N)c(C(=O)NCC3CCCO3)sc2=S)cc1 (stereo unspecified),-1,27,3,-3,76*,5
CCN(CC)C(=O)CSc1ncnc2c(-c3cccs3)nsc12,0,33,47*,0,-3,4
c1ccc(-c2nnc(SCc3nc4ccccc4[nH]3)n2Cc2ccco2)nc1,-2,25,-3,-4,72*,-5
CCCn1nnc(NC(=O)c2ccc3c(c2)OCO3)n1,-4,4,-4,-3,-1,7
C/C(=N\N1CCN(c2ccccc2)CC1)c1ccc(O)cc1,-4,0,/,-2,27,2
SMILES,IMP-1 inhibitor,UBC9 SUMO inh,HCV core dimer,VIM-2 inhibitor,PHOSPHO1 block,HCV NS3 hel inh
CCCOc1ccc(Cc2nn3c(=O)/c(=C/c4ccco4)sc3nc2=O)cc1,2,31,3,-1,-69,33
COc1cccc(CNC(=O)CCNS(=O)(=O)c2ccc(C)cc2)c1,/,/,-1,/,/,/
O=C(CSc1nnnn1-c1ccccc1)NC(=O)NCc1ccco1,-3,7,60*,-4,34,7
Clc1ccccc1-c1ncc2ccccn12,0,10,-1,-2,61*,-2
CCOC(=O)c1sc2nc(C)n(N)c(=O)c2c1C,-4,-1,0,-7,63*,2
CCOC(=O)N1CCN(C(=O)c2cc3cc(OC)c(OC)cc3[nH]2)CC1,-4,13,/,-5,35,3
O=C(Nc1cccnc1)/C(N=Nc1cccnc1)=C(\O)c1ccccc1,-4,17,-1,10*,-4,-9
C=CCCC(=O)Nc1nc(C)c(-c2csc(Nc3cccc(OC)c3)n2)s1,3,21,-43,-1,104*,-13
Cc1cc(=O)oc(C)c1C(=O)Nc1cccc(F)c1,-2,13,-8,-3,19,-18
O=c1c(C(c2ccc(O)cc2)c2c(O)nc3n(c2=O)CCS3)c(O)nc2n1CCS2,-3,2,-4,-2,40,6
COc1ccc([N+](=O)[O-])cc1NS(=O)(=O)c1ccc(Cl)c(C(=O)Nc2sc3c(c2C#N)CCCCC3)c1,-2,33,20,-1,35,17
C=CCn1c(-c2ccoc2)n[nH]c1=S,-4,5,-2,10*,-68,-7
CCCc1ccc2oc(C(=O)N(C)Cc3nccs3)c(C)c2c1,-4,-6,-11,-3,27,7
CN1CCN(C(=O)c2cccn(Cc3c(Cl)cccc3Cl)c2=O)CC1,-3,0,8,-2,28,-3
C=CCn1c(=S)sc2c(=O)[nH]cnc21,-1,20,-2,-2,16,2
Cc1ccc(-c2cnc(SCC(=O)N3CCCc4ccccc43)n2C)cc1,-3,16,11,0,77*,-8
O=C1/C(=C/c2ccco2)SC(=S)N1CCC(=O)N1CCCCC1CCO (stereo unspecified),3,/,10,-6,41,9
CC1CCN(CC(=O)Nc2ccc(S(=O)(=O)N3C(C)CCCC3C)cc2)CC1 (stereo unspecified),2,-2,-2,0,/,-26
O=C(O)C(Oc1ccc2ccccc2c1)c1ccccc1 (stereo unspecified),/,/,0,/,/,/
Cc1noc(C)c1COC(=O)CCCc1c[nH]c2ccccc12,-2,26,71*,-2,15,16
Cc1cc(/C([O-])=C(/C(=S)Nc2ccc(F)cc2)[n+]2ccccc2)c(C)n1-c1ccc(F)cc1,2,26,8,-1,96*,35
